Laboratory results from ChEMBL document CHEMBL5653631, “A Potent and Selective ULK1 Inhibitor Suppresses Autophagy and Sensitizes Cancer Cells to Nutrient Stress” (iScience, 2018).

Experiments:
[1] = target: Serine/threonine-protein kinase MARK2 (Homo sapiens) (UniProt Q7KZI7); experiment: Inhibition of human recombinant MARK2 at 40 nM related to control ULK1
[2] = target: T1, Aurora kinase C (Homo sapiens) (UniProt Q9UQB9); experiment: Inhibition of human recombinant AurC at 40 nM related to control ULK1
T1 sequence (whole entry): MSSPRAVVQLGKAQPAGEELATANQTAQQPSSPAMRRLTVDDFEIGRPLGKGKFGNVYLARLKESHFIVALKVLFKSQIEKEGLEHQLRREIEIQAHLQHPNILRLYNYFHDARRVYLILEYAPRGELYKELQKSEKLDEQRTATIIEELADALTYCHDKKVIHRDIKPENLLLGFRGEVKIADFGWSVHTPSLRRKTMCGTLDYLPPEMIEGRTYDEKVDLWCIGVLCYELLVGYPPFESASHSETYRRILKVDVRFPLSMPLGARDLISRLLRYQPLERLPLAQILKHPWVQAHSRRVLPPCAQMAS
Procedure, shortened: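 Radiometric activity assays in a panel of 327 human recombinant kinases, each run in duplicate at one inhibitor concentration. Activity remaining is expressed as percent of vehicle control, and percent inhibition is calculated as 100% minus percent activity remaining.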

[3] = target: Cyclin-dependent kinase 18 (Homo sapiens) (UniProt Q07002); experiment: Inhibition of human recombinant PCTAIRE3 at 40 nM related to control ULK1
[4] = target: T2, Testis-specific serine/threonine-protein kinase 1 (Homo sapiens) (UniProt Q9BXA7); experiment: Inhibition of human recombinant TSSK1 at 40 nM in presence of ATP by radiometric assay relative to control
T2 sequence (whole entry): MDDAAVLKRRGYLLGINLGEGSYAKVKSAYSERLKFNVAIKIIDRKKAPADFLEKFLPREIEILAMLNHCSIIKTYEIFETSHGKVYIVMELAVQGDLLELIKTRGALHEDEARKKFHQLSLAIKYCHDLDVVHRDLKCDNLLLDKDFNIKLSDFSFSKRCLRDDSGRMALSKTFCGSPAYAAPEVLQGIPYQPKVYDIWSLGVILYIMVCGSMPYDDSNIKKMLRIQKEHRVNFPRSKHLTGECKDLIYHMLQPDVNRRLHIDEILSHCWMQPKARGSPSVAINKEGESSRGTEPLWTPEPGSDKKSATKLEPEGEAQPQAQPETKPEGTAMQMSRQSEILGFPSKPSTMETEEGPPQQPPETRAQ

[5] = target: Leucine-rich repeat serine/threonine-protein kinase 2 (Homo sapiens) (UniProt Q5S007); experiment: Inhibition of human recombinant LRRK2 at 40 nM related to control ULK1
Leucine-rich repeat serine/threonine-protein kinase 2 (Homo sapiens), sequence (Q5S007 whole entry): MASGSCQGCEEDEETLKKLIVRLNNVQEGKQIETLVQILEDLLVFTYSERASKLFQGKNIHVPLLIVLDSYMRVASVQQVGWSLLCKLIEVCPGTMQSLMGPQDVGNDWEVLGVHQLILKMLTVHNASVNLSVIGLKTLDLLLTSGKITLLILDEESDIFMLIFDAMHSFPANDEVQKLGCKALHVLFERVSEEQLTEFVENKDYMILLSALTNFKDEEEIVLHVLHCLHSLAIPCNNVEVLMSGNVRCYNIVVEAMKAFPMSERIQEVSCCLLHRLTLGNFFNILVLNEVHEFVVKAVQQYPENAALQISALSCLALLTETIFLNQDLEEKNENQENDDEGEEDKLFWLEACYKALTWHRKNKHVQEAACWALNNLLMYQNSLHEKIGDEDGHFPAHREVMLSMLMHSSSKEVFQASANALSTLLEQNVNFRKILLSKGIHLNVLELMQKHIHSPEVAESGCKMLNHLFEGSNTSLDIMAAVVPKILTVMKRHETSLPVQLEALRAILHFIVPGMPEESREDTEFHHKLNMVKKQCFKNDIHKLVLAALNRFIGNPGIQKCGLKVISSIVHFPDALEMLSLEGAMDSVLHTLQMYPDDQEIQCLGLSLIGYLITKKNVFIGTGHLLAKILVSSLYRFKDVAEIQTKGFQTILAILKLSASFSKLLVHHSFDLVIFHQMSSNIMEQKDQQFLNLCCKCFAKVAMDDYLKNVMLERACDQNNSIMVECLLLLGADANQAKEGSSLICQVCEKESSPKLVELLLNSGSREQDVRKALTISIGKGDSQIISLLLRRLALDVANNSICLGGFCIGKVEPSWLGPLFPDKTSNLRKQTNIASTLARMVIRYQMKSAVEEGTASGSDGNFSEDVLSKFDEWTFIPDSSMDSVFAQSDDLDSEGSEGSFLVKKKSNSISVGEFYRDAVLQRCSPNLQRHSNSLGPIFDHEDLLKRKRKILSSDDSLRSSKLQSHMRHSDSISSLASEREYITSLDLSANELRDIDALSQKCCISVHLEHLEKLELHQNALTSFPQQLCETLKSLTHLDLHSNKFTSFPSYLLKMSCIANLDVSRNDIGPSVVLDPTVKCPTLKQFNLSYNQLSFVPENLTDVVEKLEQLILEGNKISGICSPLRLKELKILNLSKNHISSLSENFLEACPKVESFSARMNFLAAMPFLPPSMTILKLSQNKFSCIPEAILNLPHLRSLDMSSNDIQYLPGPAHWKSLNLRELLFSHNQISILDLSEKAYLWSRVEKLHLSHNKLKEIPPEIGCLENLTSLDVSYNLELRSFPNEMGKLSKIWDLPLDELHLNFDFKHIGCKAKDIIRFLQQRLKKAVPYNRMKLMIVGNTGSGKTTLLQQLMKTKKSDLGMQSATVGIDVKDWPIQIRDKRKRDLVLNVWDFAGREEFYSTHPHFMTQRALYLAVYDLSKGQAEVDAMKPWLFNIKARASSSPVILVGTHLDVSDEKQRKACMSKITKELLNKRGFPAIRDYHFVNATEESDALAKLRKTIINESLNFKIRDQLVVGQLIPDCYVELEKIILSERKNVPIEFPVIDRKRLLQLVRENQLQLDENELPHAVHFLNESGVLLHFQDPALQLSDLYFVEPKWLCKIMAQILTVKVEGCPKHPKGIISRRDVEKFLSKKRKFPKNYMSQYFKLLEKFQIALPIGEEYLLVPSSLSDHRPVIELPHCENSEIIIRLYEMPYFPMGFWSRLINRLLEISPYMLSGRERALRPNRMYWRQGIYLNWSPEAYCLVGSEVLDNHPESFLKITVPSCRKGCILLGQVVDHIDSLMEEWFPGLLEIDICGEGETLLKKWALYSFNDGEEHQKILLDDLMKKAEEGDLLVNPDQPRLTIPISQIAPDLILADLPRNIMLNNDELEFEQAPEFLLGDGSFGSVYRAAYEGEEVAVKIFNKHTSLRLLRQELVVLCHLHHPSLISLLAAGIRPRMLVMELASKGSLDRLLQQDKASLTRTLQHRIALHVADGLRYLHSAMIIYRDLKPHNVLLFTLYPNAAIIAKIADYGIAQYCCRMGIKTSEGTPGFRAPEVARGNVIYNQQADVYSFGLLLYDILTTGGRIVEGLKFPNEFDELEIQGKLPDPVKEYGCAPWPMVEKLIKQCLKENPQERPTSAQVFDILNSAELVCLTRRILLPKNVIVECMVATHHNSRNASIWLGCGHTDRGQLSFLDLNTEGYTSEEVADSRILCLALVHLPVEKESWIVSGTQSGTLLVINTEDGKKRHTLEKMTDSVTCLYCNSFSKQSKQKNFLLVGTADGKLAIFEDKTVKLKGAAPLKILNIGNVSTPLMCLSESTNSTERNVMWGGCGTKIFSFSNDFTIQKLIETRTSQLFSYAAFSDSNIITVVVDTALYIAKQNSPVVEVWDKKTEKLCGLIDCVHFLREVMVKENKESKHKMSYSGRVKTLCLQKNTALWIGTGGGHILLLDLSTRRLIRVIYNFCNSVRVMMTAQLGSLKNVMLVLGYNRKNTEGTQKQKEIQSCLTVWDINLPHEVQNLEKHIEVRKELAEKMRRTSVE

[6] = target: Dual specificity protein kinase CLK2 (Homo sapiens) (UniProt P49760); experiment: Inhibition of human recombinant CLK2 at 500 nM in presence of ATP by radiometric assay relative to control
[7] = target: Protein-tyrosine kinase 2-beta (Homo sapiens) (UniProt Q14289); experiment: Inhibition of human recombinant PYK2 at 500 nM in presence of ATP by radiometric assay relative to control
Protein-tyrosine kinase 2-beta (Homo sapiens), sequence (Q14289 whole entry, looked up): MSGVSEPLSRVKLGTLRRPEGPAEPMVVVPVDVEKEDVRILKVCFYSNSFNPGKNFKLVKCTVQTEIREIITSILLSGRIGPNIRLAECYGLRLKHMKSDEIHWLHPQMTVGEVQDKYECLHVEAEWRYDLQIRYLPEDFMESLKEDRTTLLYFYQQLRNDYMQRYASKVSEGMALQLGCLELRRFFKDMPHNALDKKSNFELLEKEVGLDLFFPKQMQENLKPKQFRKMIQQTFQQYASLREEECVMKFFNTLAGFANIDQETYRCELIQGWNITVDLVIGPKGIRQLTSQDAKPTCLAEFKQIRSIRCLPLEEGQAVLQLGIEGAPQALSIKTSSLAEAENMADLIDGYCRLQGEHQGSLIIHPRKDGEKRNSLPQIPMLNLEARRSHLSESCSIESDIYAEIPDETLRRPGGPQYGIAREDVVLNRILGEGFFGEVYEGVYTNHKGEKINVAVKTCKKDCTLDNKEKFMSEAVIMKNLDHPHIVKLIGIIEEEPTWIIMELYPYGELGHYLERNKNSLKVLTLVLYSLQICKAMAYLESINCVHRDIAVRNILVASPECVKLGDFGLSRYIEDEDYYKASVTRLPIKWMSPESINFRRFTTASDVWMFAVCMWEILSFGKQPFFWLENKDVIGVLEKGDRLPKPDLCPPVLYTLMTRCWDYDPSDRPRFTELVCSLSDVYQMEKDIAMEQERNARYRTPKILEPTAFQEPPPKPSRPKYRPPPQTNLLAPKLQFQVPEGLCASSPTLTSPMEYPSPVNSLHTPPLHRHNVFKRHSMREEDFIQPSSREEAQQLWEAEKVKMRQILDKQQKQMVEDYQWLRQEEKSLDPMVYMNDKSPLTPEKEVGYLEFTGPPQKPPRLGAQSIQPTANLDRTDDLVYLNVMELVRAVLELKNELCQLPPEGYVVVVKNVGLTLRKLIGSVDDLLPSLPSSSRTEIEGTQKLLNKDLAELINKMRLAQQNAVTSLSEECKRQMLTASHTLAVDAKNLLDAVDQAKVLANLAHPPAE

[8] = target: Myosin light chain kinase 2, skeletal/cardiac muscle (Homo sapiens) (UniProt Q9H1R3); experiment: Inhibition of human recombinant skMLCK at 500 nM in presence of ATP by radiometric assay relative to control
Myosin light chain kinase 2, skeletal/cardiac muscle (Homo sapiens), sequence (Q9H1R3 whole entry, the tested form may be a part): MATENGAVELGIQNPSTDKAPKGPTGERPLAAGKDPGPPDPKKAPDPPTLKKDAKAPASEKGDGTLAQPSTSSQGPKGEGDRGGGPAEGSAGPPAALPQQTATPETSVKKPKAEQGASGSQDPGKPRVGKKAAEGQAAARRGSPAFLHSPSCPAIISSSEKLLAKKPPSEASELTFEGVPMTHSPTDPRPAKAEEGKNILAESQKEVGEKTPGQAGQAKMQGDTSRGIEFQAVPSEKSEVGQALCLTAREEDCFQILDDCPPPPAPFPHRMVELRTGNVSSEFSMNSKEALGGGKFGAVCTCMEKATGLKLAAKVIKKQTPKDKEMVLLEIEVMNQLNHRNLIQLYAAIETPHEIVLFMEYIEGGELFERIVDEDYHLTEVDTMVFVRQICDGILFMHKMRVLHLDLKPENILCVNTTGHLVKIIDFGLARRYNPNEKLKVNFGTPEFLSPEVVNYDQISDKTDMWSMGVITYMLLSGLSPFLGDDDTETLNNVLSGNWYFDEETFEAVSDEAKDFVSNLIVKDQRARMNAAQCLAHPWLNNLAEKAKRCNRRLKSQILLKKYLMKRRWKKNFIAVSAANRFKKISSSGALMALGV

[9] = target: PAS domain-containing serine/threonine-protein kinase (Homo sapiens) (UniProt Q96RG2); experiment: Inhibition of human recombinant PASK at 15 nM in presence of ATP by radiometric assay relative to control
[10] = target: Serine/threonine-protein kinase PAK 3 (Homo sapiens) (UniProt O75914); experiment: Inhibition of human recombinant PAK3 at 15 nM in presence of ATP by radiometric assay relative to control
[11] = target: T3, Ephrin type-A receptor 8 (Homo sapiens) (UniProt P29322); experiment: Inhibition of human recombinant EphA8 at 15 nM in presence of ATP by radiometric assay relative to control
T3 sequence (whole entry): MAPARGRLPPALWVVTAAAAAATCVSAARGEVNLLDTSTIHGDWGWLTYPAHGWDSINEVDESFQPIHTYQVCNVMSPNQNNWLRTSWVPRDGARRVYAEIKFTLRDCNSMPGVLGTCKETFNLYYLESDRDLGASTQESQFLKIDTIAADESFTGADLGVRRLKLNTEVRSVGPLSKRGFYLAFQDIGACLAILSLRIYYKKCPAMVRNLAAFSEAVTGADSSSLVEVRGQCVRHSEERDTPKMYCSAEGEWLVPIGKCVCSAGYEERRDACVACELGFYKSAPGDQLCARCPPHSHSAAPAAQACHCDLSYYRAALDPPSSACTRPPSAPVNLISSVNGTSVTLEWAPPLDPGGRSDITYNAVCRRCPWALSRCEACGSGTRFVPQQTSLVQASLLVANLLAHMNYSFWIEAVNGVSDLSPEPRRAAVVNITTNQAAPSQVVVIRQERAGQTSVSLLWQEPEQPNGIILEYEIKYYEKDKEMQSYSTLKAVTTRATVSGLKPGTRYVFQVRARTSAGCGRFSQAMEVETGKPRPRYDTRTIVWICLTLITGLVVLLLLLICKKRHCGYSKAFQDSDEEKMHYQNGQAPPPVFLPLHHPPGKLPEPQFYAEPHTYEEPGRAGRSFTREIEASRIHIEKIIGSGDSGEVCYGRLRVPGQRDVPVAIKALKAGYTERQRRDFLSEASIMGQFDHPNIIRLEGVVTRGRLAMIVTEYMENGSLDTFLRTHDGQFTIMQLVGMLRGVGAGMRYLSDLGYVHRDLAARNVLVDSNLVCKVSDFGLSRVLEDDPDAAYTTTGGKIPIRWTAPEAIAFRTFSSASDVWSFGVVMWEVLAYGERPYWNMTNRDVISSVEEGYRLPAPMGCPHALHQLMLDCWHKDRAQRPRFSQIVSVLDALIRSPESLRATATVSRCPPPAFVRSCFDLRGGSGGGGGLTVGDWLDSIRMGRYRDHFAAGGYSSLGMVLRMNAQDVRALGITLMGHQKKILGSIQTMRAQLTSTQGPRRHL

[12] = target: Mitogen-activated protein kinase kinase kinase kinase 4 (Homo sapiens) (UniProt O95819); experiment: Inhibition of human recombinant HGK at 15 nM related to control ULK1
[13] = target: Maternal embryonic leucine zipper kinase (Homo sapiens) (UniProt Q14680); experiment: Inhibition of human recombinant MELK at 15 nM related to control ULK1

Serine/threonine-protein kinase MARK2 (Homo sapiens), sequence (Q7KZI7 whole entry): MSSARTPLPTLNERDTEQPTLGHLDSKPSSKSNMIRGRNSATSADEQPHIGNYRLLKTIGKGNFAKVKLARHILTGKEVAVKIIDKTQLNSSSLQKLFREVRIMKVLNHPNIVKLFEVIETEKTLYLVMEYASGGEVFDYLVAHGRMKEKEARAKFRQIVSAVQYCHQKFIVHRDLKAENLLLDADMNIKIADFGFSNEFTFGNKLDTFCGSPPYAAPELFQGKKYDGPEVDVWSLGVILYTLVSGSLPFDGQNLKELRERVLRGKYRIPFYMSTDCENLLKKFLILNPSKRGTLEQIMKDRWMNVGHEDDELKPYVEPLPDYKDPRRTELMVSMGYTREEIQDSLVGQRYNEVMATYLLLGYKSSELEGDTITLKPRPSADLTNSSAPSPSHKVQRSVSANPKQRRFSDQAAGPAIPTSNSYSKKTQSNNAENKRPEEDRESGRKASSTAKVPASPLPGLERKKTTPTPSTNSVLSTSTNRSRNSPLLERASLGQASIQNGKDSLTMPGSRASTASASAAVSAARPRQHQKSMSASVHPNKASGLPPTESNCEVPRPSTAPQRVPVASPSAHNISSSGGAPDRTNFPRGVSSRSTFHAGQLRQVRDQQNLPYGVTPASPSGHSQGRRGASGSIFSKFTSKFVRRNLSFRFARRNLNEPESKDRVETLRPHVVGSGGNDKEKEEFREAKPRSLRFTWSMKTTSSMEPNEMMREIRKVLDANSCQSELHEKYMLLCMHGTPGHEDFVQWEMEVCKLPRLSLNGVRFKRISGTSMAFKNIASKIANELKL

`O=C(N[C@@H](C1CC1)C(F)(F)F)c1cc(-c2cnn3cc(-c4ccc(F)cc4)cnc23)cs1` was tested, and the fold change (FC) [1] was 0.16, the fold change (FC) [2] was 0 and the fold change (FC) [3] was 0.42. It also gave an inhibition [4] of 0% and a fold change (FC) [5] of 0.04.

Work on `CNC(=O)c1ccccc1Oc1nc(Nc2cc(OC)c(OC)c(OC)c2)ncc1Br` yielded an inhibition [6] of 7%, an inhibition [7] of 53% and an inhibition [8] of 0%.

For `CC(C)[C@H](NC(=O)c1cc(-c2cnn3cc(-c4ccc(OCCN5CCCCC5)cc4)cnc23)cs1)C(F)(F)F`, the inhibition [9] was 0%, the inhibition [10] was 4% and the inhibition [11] was 0%. The fold change (FC) [12] was 0 and the fold change (FC) [13] was 0.76.
